High-throughput results from PubChem BioAssay.
HDAC3 inh: inhibitors of human histone deacetylase 3. O15379. recombinant HDAC3, fluorogenic peptide/trypsin coupled, fluorescence. inhibition, % at 8.3 µM. 0.15% of 320,000 active; in the data active means inhibition above about 26%, passing the limit was not always enough; inconclusive means no clear call, values can overlap the other calls
Target sequence (O15379 whole entry, looked up): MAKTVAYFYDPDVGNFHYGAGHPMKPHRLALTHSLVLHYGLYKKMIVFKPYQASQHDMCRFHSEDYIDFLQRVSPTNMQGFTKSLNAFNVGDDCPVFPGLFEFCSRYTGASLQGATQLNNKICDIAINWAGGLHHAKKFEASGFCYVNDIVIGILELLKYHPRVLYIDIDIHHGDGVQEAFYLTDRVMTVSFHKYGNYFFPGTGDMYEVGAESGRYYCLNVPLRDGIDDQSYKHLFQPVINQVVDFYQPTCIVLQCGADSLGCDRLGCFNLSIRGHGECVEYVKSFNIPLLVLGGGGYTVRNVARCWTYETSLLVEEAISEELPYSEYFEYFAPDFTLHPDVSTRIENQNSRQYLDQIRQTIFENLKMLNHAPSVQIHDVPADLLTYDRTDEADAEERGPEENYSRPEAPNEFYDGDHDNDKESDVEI
M18AAP inhibitor: PfM18AAP enzyme inhibition | inhibition, % at 7.35 µM | recombinant PfM18AAP, H-Glu-NHMec fluorogenic cleavage | 1.2% of 290,000 active | AID 1822;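 active means inhibition above the campaign mean inhibition over all tested compounds plus 3 SD, cut at about 28% in these data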
SENP1 FRET inh: SENP1 (human) catalytic domain inhibition. AID 624204. 0.21% of 360,000 active. Q9P0U3. recombinant SENP1 catalytic domain, CyPet-SUMO1-YPet FRET cleavage. inhibition, % at 10 µM;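 active means inhibition at least 30% at 10 µM, raw YFP signal under a set limit, fluorescence ratio 0.5 to 1.5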
Target sequence (Q9P0U3 419-644 limits assumed): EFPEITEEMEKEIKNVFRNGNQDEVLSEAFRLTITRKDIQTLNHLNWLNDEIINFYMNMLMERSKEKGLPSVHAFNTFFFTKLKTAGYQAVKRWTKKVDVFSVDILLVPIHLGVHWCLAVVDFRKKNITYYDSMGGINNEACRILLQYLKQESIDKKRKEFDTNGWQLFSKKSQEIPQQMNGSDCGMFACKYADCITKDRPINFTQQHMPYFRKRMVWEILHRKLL
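Assay system: hSENP1 catalytic domain, recombinant. Amount: SENP1 enzyme, 20 pM final. Schedule: 50 min reaction, RT, dark. Technique: FRET, CFP and YFP emission. Control set: no-enzyme wells low, DMSO-plus-enzyme wells high control.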
CTSL1 counter: counter-screen for PFM18AAP inhibitors: inhibitors of F. hepatica cathepsin L1; recombinant F. hepatica cathepsin L1, Z-Leu-Arg-MCA fluorescence; inhibition, % at 5.96 µM; 0.49% of 300,000 active; AID 1906;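 active means inhibition above the mean of all tested compounds plus 3 SD, set per screening campaign, cut at about 17% in these data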
AHR act: activators of human aryl hydrocarbon receptor | P35869 | AHR-responsive luciferase reporter cells, luminescence | activation, % at 5 µM | 2.5% of 320,000 active; in the data active means activation above about 47%
FXN GAA850 act: activators of GAA850 frataxin (FXN) promoter; 0.56% of 360,000 active; activation, % at 6 µM; HEK293 lucGAA850 FXN promoter luciferase reporter, 24 h; percent of 10 µM SAHA response;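 active means activation above the average of all compounds screened plus 3 SD, cutoff fixed separately per campaign, cut at about 7.5% in these data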
Each line names hits and unclear results; the compound was inactive in the other large screens. The list is not random: actives were taken first. Their share in the collection is about 4.2%.

Oc1cccc(Nc2nc(O)c(/C=C3\C=Nc4ccccc43)s2)c1	none
CCN1C(=O)CC(C(=O)OC)=C1C	none
COc1ccc(-c2nc(-c3ccc(Br)o3)no2)cc1	none
Cc1cccc(N(CC(=O)NC(C)(C)C)C(=O)CCC(=O)Nc2ccccn2)c1	CTSL1 counter 18
COc1cc(SC)ccc1C(=O)NCCCn1ccnc1	AHR act 59
CC1(C(=O)NS(=O)(=O)c2cccc(C#N)c2)CCN1C(=O)c1ccccc1 (centres undefined)	none (no result: HDAC3 inh, M18AAP inhibitor, CTSL1 counter, AHR act)
CC1(C(=O)Nc2cccc3c2CCCC3)CCN1C(=O)Cc1ccccc1Cl (centres undefined)	none (no result: HDAC3 inh, M18AAP inhibitor, CTSL1 counter, AHR act)
CCOC(=O)Nc1nnc(-c2ccc(OC)cc2)s1	none
Cc1cccc(NC(=O)c2nc[nH]c2C(=O)N(C)Cc2ccccc2)c1	none (no result: M18AAP inhibitor, CTSL1 counter)
CC(C)CNC(=O)C1(C)CCCN1C(=O)c1cccnc1 (centres undefined)	none (no result: HDAC3 inh, M18AAP inhibitor, CTSL1 counter, AHR act)
CCC1CCCCN1C(=O)CCNS(=O)(=O)c1ccc2c(c1)oc(=O)n2C (centres undefined)	none
CC(C)C[C@H]1CN(CCCC[C@H]2CNC(=O)C(=O)N2CCc2ccc(O)cc2)C(=O)C(=O)N1Cc1ccccc1	none (no result: HDAC3 inh, M18AAP inhibitor, CTSL1 counter, AHR act, FXN GAA850 act)
COc1cc(/C=C2\SC(N3CCC(C)CC3)=NC2=O)ccc1O	SENP1 FRET inh 63
CNc1nc(Nc2ccc([N+](=O)[O-])cc2)nc(OCC(F)(F)F)n1	AHR act 62
c1ccc(OCc2nn3c(-c4n[nH]c5c4CCC5)nnc3s2)cc1	AHR act 68 (no result: M18AAP inhibitor)
O=C(COC(=O)c1ccc([N+](=O)[O-])s1)NCc1ccc(F)cc1	CTSL1 counter 79.6
Cc1ccc(N=C2NC(=O)/C(=C\c3ccco3)S2)cc1	none
O=C1c2ccccc2C(=O)C12OC2c1ccc(Cl)cc1 (centres undefined)	CTSL1 counter 17 (no result: SENP1 FRET inh, FXN GAA850 act)
O=C(CCCN1CCC(C(O)c2ccc(F)cc2)CC1)c1ccc(F)cc1 (centres undefined)	none (no result: HDAC3 inh, M18AAP inhibitor, CTSL1 counter, AHR act, FXN GAA850 act)
CN1C(=O)NC(c2ccccc2)C2=C1CN(c1ccc3ccccc3c1)C2=O (centres undefined)	AHR act 68
O=C1/C(=C\c2ccc(O)cc2)SC(=S)N1c1cccnc1	SENP1 FRET inh 81
Cc1ccc(NC(=O)CNc2ccccc2N2CCCC2=O)cc1S(=O)(=O)N1CCOCC1	none (no result: HDAC3 inh, M18AAP inhibitor, CTSL1 counter, AHR act)
NC(=S)N/N=C/c1ccc(-c2ccc(SC(F)F)cc2)o1	AHR act 53
COc1ccc(N2COC3c4cccc5cccc(c45)C32)cc1 (centres undefined)	none
COCCn1c(SCC(=O)c2c(N)n(C3CC3)c(=O)[nH]c2=O)nnc1-c1cccc(C)c1	none (no result: M18AAP inhibitor, CTSL1 counter)
COc1c2ccoc2c(OC)c2oc(=O)ccc12	none (no result: M18AAP inhibitor)
COc1ccc(Cl)cc1N/C(N)=N/c1nc(C)cc(C)n1	none
O=C(Nc1ccc(-n2cnnn2)cc1)c1cc(S(=O)(=O)N2CCCC2)ccc1Cl	none (no result: HDAC3 inh, M18AAP inhibitor, CTSL1 counter, AHR act)
Cc1cccc(NC(=O)COC(=O)C2COc3ccccc3O2)c1C (centres undefined)	none (no result: M18AAP inhibitor, CTSL1 counter)
CNC[C@@H]1OCc2ccccc2-c2c(n(C)c3ccccc23)C(=O)N([C@H](C)CO)C[C@H]1C	none (no result: HDAC3 inh, M18AAP inhibitor, CTSL1 counter, AHR act)
Cc1ccc(CNS(=O)(=O)c2ccc(F)c(F)c2)n1C	CTSL1 counter 24
Cc1[nH]c2ccccc2c1/C=C/C(=O)c1ccncc1	AHR act 56
O=[N+]([O-])c1ccc(-c2cn3nc(-c4ccccc4)c(-c4ccccc4)nc3n2)cc1	M18AAP inhibitor 30
O=C(Nc1ccc(O)c(-c2nc3ccccc3s2)c1)c1cc(=O)c2ccccc2o1	none
COC(=O)c1ccc(COC(=O)[C@@H]2CC(O)CN2S(=O)(=O)c2ccccc2[N+](=O)[O-])cc1 (some centres undefined)	none (no result: M18AAP inhibitor)
Cn1c(SCC(=O)Nc2ccccc2)nc2c([nH]c3ccccc32)c1=O	AHR act 53
CCC(C)[C@H](NC(=O)c1cc2cc(Cl)ccc2n1C)C(=O)N1CCC[C@H]1C(=O)O (some centres undefined)	none
CC(C)c1ccc(CNNC(=O)c2ccccc2)cc1	none
ON=C1c2ccccc2-c2cc(Br)ccc21	none (no result: HDAC3 inh, M18AAP inhibitor, CTSL1 counter, AHR act)
CNc1cc(-c2cccc(OC)c2F)nc2ccnn12	none (no result: HDAC3 inh, M18AAP inhibitor, CTSL1 counter, AHR act)
Cc1ccc(NC2CCCN(C(=O)C3CCCCC3)C2)cc1C (centres undefined)	AHR act 60
COc1ccccc1-c1sc2cc3c(cc2c1C#CCO)OCO3	AHR act 67 (no result: M18AAP inhibitor, CTSL1 counter)
COc1ccc(C=Nc2cccnc2N)cc1	M18AAP inhibitor 30.6
Cn1nc(C(F)(F)F)c(C(=O)Nc2ccc(Cl)cc2)c1Cl	none
O=[N+]([O-])c1ccc(Sc2cccc[n+]2[O-])c2nonc12	SENP1 FRET inh 40.7 (no result: HDAC3 inh, CTSL1 counter, AHR act)
CN(C)c1ccc(S(=O)(=O)N2CCC(Cc3ccccc3)CC2)cn1	none (no result: M18AAP inhibitor, CTSL1 counter)
Cc1cc(C)c(C)c(S(=O)(=O)N2CCNC(=O)C2)c1C	none (no result: HDAC3 inh, M18AAP inhibitor, CTSL1 counter, AHR act)
O=S(=O)(NN1CCOCC1)c1cc(Cl)cc(Cl)c1O	none
COC(=O)C=C1CCC2C3CCC4=CC(=O)CCC4(C)C3C(=O)CC12C (centres undefined)	none (no result: HDAC3 inh, M18AAP inhibitor, CTSL1 counter, AHR act)
CCOC(=O)c1[nH]c2ccccc2c1NC(=S)Nc1ccccc1	AHR act 49
c1coc(-c2nnc3sc(-c4cccs4)nn23)c1	AHR act 55
CC(=O)Oc1ccc2c(C)c(CC(=O)N3CCN(C(=O)C4COc5ccccc5O4)CC3)c(=O)oc2c1C (centres undefined)	none
O=C1CCN(N=Nc2cccc(Cl)c2)N1	M18AAP inhibitor 31 (no result: SENP1 FRET inh, FXN GAA850 act)
CC(=O)c1c(C)[nH]c(C(=O)Nc2ccc(Cl)cc2F)c1C	none
Cn1cc(Cl)c(C(=O)Nc2nc3ccc([N+](=O)[O-])cc3s2)n1	M18AAP inhibitor 30.3
O=C(Cc1cccs1)Nc1nnc(SCc2ccc(Br)cc2)s1	AHR act 47.6
CC1(C)CN(c2ccsc2C(=O)O)C1=O	CTSL1 counter 26
CCCc1nn(C)c(C(=O)Nc2cccc(Cl)c2)c1Cl	AHR act 89
CCn1c(SCC(=O)N2CCN(c3ccccc3)CC2)nc2c([nH]c3ccccc32)c1=O	AHR act 54
Nc1nc(N)nc(-c2ccccc2O)n1	none
Cc1ccc(C2=NN(C(=O)CCl)C(c3cccs3)C2)o1 (centres undefined)	CTSL1 counter 18
Cc1ccc(-c2cn3cccnc3n2)cc1	none
O=C(Nc1ccc(-c2cnco2)cc1)c1ccc(Cl)cc1	none
COc1cc(CC(=O)N(CC(C)C)C2CCS(=O)(=O)C2)cc(OC)c1OC (centres undefined)	none (no result: M18AAP inhibitor, CTSL1 counter)
CC(C)CNC(=S)N(Cc1ccco1)Cc1cc2cc3c(cc2[nH]c1=O)OCCO3	AHR act 53.6
CCC(C)[C@H](NS(=O)(=O)c1ccc(C)cc1)C(=O)N1CCC(C(=O)N2CCC(C(=O)OC)CC2)CC1 (some centres undefined)	none
C=CC[C@H](CC(=O)N(CCO)Cc1ccccc1)C(=O)NC[C@H](OC(=O)[C@@H](CC=C)CC(=O)OC(C)(C)C)c1ccccc1	HDAC3 inh 31.2 (no result: M18AAP inhibitor, CTSL1 counter)
